High-throughput results (PubChem BioAssay)
The list is not random: actives were taken first. Their share in the collection is about 2.8%.
HTRA1 inh: HTRA1 (human) protease inhibition; Q92743; inhibition, % at 5.96 µM; 340,000 tested, 0.5% active; recombinant HTRA1, FP-rhodamine activity-based probe, fluorescence polarization; AID 504803; in the data active means inhibition above about 36%;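 further: 0% = enzyme with DMSO and 100% = wells lacking enzyme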
PAFAH1B3 FP inh: inhibitors of human PAFAH1B3. 340,000 tested, 0.28% active. Q15102. recombinant PAFAH1B3, FP-rhodamine probe, fluorescence polarization. AID 492972. inhibition, % at 3.39 µM;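 active means inhibition above the screen-wide average of all tested compounds plus 3 SD, cut at about 25% in these data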;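 further: 0% = enzyme with DMSO only and 100% = wells lacking PAFAH1B3 protein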
ABHD4 inh: ABHD4 (mouse) inhibition, primary FP screen; inhibition, % at 8.92 µM; 370,000 tested, 0.54% active; purified mABHD4, FP-Rh probe fluorescence polarization;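 active means inhibition exceeding the mean over every tested compound plus 3 SD, cut at about 30% in these data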;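 further: 0% = plate median of compound wells and 100% = S159A mutant with DMSO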
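System: mouse ABHD4 enzyme, wild type / Medium: HEPES pH 7.0, NaCl, Pluronic buffer / Reagent: FP-Rh activity-based fluorescent probe / Control set: S159A mutant high control, sample median low control / Detection: fluorescence polarization with parallel and perpendicular emission, 525/598 nm / Schedule: 45 min + 60 min at 25 °C / Compound dosing: 8.92 µM, single dose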
PAFAH2 inh: PAFAH2 (human) inhibition; Q99487; AID 492956; recombinant PAFAH2, FP-rhodamine activity probe, fluorescence polarization; inhibition, % at 3.39 µM; 340,000 tested, 0.99% active;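 active means inhibition above the mean over all tested compounds plus 3 SD, cut at about 30% in these data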;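 further: inhibitors block probe labeling of enzyme so polarization drops; 0% = enzyme with DMSO and 100% = wells lacking PAFAH2 protein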
pPAFAH inh: inhibitors of human plasma PAF acetylhydrolase (pPAFAH) | Q13093 | 330,000 tested, 1.5% active | recombinant pPAFAH, FP-rhodamine probe fluorescence polarization | AID 463082 | inhibition, % at 3.39 µM;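 active means inhibition above the mean inhibition across the screen plus 3 SD, cut at about 25% in these data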;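 further: inhibitors block binding of the rhodamine activity-based probe so polarization drops; 0% = enzyme with DMSO and 100% = wells lacking pPAFAH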
Target sequence (Q13093 whole entry, looked up): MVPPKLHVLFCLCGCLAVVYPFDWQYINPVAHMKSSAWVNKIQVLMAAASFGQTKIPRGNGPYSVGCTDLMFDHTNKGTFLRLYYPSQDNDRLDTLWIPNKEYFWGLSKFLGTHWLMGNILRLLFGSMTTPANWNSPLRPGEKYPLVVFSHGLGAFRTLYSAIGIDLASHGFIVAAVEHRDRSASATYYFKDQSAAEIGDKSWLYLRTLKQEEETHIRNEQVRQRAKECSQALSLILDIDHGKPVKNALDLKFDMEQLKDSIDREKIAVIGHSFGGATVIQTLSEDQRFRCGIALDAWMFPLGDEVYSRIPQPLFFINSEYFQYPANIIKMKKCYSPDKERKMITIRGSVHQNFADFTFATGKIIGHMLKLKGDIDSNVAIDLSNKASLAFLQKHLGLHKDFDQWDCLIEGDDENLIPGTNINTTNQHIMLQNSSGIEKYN
PAFAH1B2 inh: inhibitors of human PAFAH1B2; P68402; recombinant PAFAH1B2, FP-rhodamine activity probe, fluorescence polarization; inhibition, % at 3.39 µM; 340,000 tested, 1.2% active;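 active means inhibition above the mean of all tested compounds plus 3 SD, cut at about 24% in these data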;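 further: 0% = enzyme with DMSO and 100% = wells lacking PAFAH1B2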
ABHD4 confirm: ABHD4 (mouse) inhibition, FP confirmation. 1,800 tested, 55% active. AID 720658. inhibition, % at 8.92 µM. purified mABHD4, FP-Rh probe fluorescence polarization. shares compounds with ABHD4 inh;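 active means mean inhibition across replicates above the hit cutoff set in the primary screen, cut at about 30% in these data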;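 further: 0% = wild-type ABHD4 with DMSO and 100% = catalytically dead S159A mutant with DMSO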
The depositor's hits bear a star; nt = no result shown.

SMILES	HTRA1 inh	PAFAH1B3 FP inh	ABHD4 inh	PAFAH2 inh	pPAFAH inh	PAFAH1B2 inh	ABHD4 confirm
CN(C(=S)Nc1cccnc1)c1ccc(O)cc1	22	8	47*	4	29*	-3	7
Cc1csc(NC(=O)c2ccc(COc3ccc(Cl)c(Cl)c3)o2)n1	nt	nt	4	nt	nt	nt	nt
CC(C)CC(=O)Nc1ccc(C(=O)COC(=O)C2=COCCO2)cc1	-6	-1	95*	-8	-8	-5	5
CCOC(=O)c1ccccc1NC(=O)COC(=O)c1ccc(C)c(S(=O)(=O)N2CCOCC2)c1	-1	4	5	17	4	-4	nt
C(=C\c1ccccc1)/CSc1nnc(COc2ccccc2)n1Cc1ccco1	nt	nt	-14	nt	nt	nt	nt
COc1ccc(C(=O)NNS(=O)(=O)c2ccc(OC)cc2)cc1	7	10	0	-1	3	4	nt
O=C(COC(=O)/C=C/c1cccs1)NC(=O)Cc1ccccc1	-9	10	-2	6	5	2	nt
COc1cc(C=C2C(=O)C=CC2=O)ccc1O	nt	nt	37*	nt	nt	nt	0
O=C(NNC(=O)c1cc(O)c(O)c(O)c1)NC1CCCCC1	24	-3	31*	0	9	3	16
O=C(NNC(=O)C1CCCCC1)c1ccco1	6	4	0	4	0	1	nt
O=C(O)c1ccc2nc(-c3ccco3)c(-c3ccco3)nc2c1	16	52*	63*	40*	nt	24*	18
C(=N\Nc1nc2ccccc2[nH]1)/c1ccccn1	34	1	34*	4	nt	2	32*
Cc1ccccc1CNC(=O)C1CCCN(c2ncccn2)C1 (stereo unspecified)	nt	nt	-2	nt	nt	nt	nt
O=C(OCC#CCSc1nnc(-c2cccc3ccccc23)o1)c1cccc(C(F)(F)F)c1	nt	nt	-9	nt	nt	nt	nt
C/C(O)=C\c1nc2ccccc2oc1=O	10	3	37*	0	8	0	-4
CC(C)(N[C@@H](Cc1ccccc1)C(=O)NCCCc1ccccc1)C(=O)NCc1ccccc1	nt	nt	2	nt	nt	nt	nt
c1ccc(CSc2nnnn2-c2ccccc2)cc1	0	7	-7	-5	10	3	nt
Cc1ccc(CN2CCCCC(NC(=O)c3ccc(-c4ccccc4)cc3)C2=O)cc1 (stereo unspecified)	nt	nt	-17	nt	nt	nt	nt
O=C(CSC1=NNC(c2ccccn2)S1)Nc1ccc(C(F)(F)F)cc1 (stereo unspecified)	20	17	39*	11	13	6	-9
CCN(CC)C(=O)CC[C@H]1CC[C@]2(CCCN(C3CCCCC3)C2)O1	nt	nt	0	nt	nt	nt	nt
Cc1ccc(NC(=O)CCS(=O)(=O)c2ccccc2)cc1C	nt	nt	6	nt	nt	nt	nt
O=C(N/N=C/c1c(O)ccc2ccccc12)c1cccnc1	31	25	30*	11	25*	20	32*
Oc1ccc(N=Cc2cc(Br)c(N3CCOCC3)o2)cc1	15	9	42*	-9	11	2	6
CCSC1=N/C(=C\c2ccc(-c3ccccc3[N+](=O)[O-])o2)C(=O)S1	14	4	37*	10	18	5	16
C=C1CCC2C(C)(C)CCC[C@]2(C)[C@H]1CC1=C(O)C(=O)C(CO)=CC1=O (stereo partly specified)	nt	nt	39*	nt	nt	nt	71*
SMILES	HTRA1 inh	PAFAH1B3 FP inh	ABHD4 inh	PAFAH2 inh	pPAFAH inh	PAFAH1B2 inh	ABHD4 confirm
CC(=O)Oc1ccc(C(=O)OCC(=O)c2c(N)n(C)c(=O)n(C)c2=O)cc1OC(C)=O	13	2	46*	18	7	1	4
COc1ccc(NC(=O)N(C)C[C@H]2Oc3c(NC(=O)NC(C)C)cccc3C(=O)N([C@H](C)CO)C[C@@H]2C)cc1	3	2	4	12	-7	2	nt
CCN(c1ccccc1)S(=O)(=O)c1cc(C(=O)OC2CCOC2=O)ccc1C (stereo unspecified)	3	6	31*	12	3	8	23
N#C/C(C(N)=O)=c1/ccc2c(c1)N1C3=C(CCCC3)CC3CCCCC31N=2 (stereo unspecified)	nt	nt	49*	nt	9	nt	49*
F[B-](F)(F)COCc1ccccc1C#Cc1ccccc1	nt	nt	77*	nt	nt	nt	79*
O=C(COC(=O)c1ccc(O)cc1)NC(=O)NCc1ccccc1	23	8	-8	11	4	5	nt
COc1ccccc1N1CCN(CCCCOc2ccc(C)cc2C)CC1	3	3	31*	5	8	1	17
COC(=O)[C@]12C[C@H](CC(=O)NCCC(C)C)C(=O)N(CCc3ccc(OC)c(OC)c3)C1=C[C@H](C1CCCC1)O[C@@H]2C	nt	nt	0	nt	nt	nt	nt
COc1ccc(S(=O)(=O)NC(C)CCc2ccccc2)cc1 (stereo unspecified)	-2	8	-8	-3	1	16	nt
O=C(Nc1ncccc1O)c1c(O)c2ccccc2[nH]c1=O	2	-2	39*	20	5	5	12
CCC(=O)NC(c1ccco1)c1cc(Br)c2cccnc2c1O (stereo unspecified)	nt	nt	20	nt	nt	nt	nt
COCC(C)N1CC(O)=C(c2nc(-c3ccc(Cl)cc3)cs2)C1=N (stereo unspecified)	8	-6	32*	19	16	2	29
NNC(=O)c1cc(-c2ccc(N)cc2)nc2ccc(Br)cc12	nt	nt	40*	nt	-5	nt	4
